Screening data (PubChem)
The list is not random: actives were taken first. Their share in the collection is about 29%.
tolC growth inh: blocks growth of E. coli BW25113 tolC mutant | growth inhibition, % at 10 µM (by protocol) | OD615 | 65,000 tested, 2.2% active | AID 573;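 active = growth inhibition at or above a cutoff equal to the mean over every tested compound plus 3 SD, cut at about 60% in these data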;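 note: growth measured after 20 h incubation at 37 °C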
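Material: E. coli BW25113 ΔtolC::kan, tolC deletion mutant strain. Measure: percent growth inhibition. Schedule: 37 °C, 20 h exposure. Doses: single-point testing at 10 µM. Signal: A615 absorbance measurement. Buffer or medium: kanamycin-containing LB broth (50 µg/mL).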
E coli WT exp: growth inhibitors of E. coli BW25113 wild type | OD600 absorbance | 98,000 tested, 0.15% active | growth inhibition, % at 100 µM;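 active = growth inhibition above about 50% at one test dose, limit read from the data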;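 note: growth measured after 20 h incubation at 37 °C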
CYP2C19 act: increases human CYP2C19 enzyme activity. recombinant CYP2C19, luciferin-H EGE luminescence; active compounds read high; 0 = fully inhibited enzyme, 1 = untreated enzyme. P33261. 96,000 tested, under 10 active. activation factor at 5 µM. AID 1025;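 active = activation factor of at least 2 at 5 µM in the primary screen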
Target sequence (P33261 whole entry, looked up): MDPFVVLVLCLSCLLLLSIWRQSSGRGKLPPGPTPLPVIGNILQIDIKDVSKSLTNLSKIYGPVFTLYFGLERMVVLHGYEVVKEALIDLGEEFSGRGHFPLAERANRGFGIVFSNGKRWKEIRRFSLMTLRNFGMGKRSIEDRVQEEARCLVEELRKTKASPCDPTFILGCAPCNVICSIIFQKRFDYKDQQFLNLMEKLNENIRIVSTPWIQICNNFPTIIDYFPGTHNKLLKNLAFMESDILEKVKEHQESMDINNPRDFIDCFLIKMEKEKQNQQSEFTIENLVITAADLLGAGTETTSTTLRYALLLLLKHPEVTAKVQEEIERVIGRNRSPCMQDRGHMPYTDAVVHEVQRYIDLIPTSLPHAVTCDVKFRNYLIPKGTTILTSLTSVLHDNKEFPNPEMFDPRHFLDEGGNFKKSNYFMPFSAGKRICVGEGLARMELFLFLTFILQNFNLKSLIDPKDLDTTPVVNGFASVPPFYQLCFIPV
CYP2C9 inhib: blocks human cytochrome P450 2C9; P11712; CYP2C9 Supersomes, luciferin-H conversion, luminescence; inhibition, % at 5 µM; 96,000 tested, 20% active;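 active = blocking of liver enzyme CYP2C9 beyond about 50% at 5 µM, limit read from the data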
CYP2C9 activ: increases human cytochrome P450 2C9 activity. P11712. 96,000 tested, 1.4% active. activation factor at 5 µM. recombinant CYP2C9, luciferin-H conversion, luminescence; active compounds read high; factor 1 = untreated enzyme, 0 = blocked;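 active = activation factor of 2 or more for CYP2C9 at a 5 µM dose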
CYP2C19 inh: inhibitors of human CYP2C19 | CYP2C19 Supersomes, luciferin-H EGE luminescence, 30 min | P33261 | 96,000 tested, 21% active | inhibition, % at 5 µM;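 active = CYP2C19 inhibition above a set limit at 5 µM in the primary screen, cut at about 50% in these data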
Hits are given with their value; - = inactive; . = no result shown.

SMILES	tolC growth inh	E coli WT exp	CYP2C19 act	CYP2C9 inhib	CYP2C9 activ	CYP2C19 inh
CCc1ccccc1NC(=O)COC(=O)C1CC(=O)N(c2ccc(F)cc2)C1 (stereo not given)	-	-	-	-	-	-
Cc1c(C(=O)N2CCN(c3ccccn3)CC2)oc2ccccc12	-	-	-	-	-	85.3
O=C1OC(C(=O)Nc2nccs2)Cc2ccccc21 (stereo not given)	.	-	-	-	-	-
O=S(=O)(/N=C/c1c(O)ccc2ccccc12)c1cccs1	.	-	-	-	-	-
O=C(CCCn1c(=S)[nH]c2cc3c(cc2c1=O)OCO3)N1CCN(c2ncccn2)CC1	-	-	-	50	-	-
CCCCN(Cc1cc2ccccc2[nH]c1=O)C(=O)c1ccccn1	.	-	-	-	-	-
CC(C)c1ccc(/C=C/C(=O)n2nnc3ccccc32)cc1	.	-	-	-	-	-
c1cc2c(cc1Oc1nc(N3CCOCC3)nc(N3CCOCC3)n1)OCO2	-	-	-	-	-	-
COc1ccc(-c2nnc3sc(C4CCCCC4)nn23)cc1OC	-	-	-	-	-	-
COc1ccc(-n2c(=O)c3ccccc3n(CC(=O)NC3CCCCC3)c2=O)cc1	.	-	-	-	-	-
O=C1CCC(=O)N1CN(Cc1ccco1)CN1C(=O)CCC1=O	-	-	-	-	-	-
CC1CCCC(C)N1S(=O)(=O)c1ccc(NC(=O)CCn2cnc3ccccc3c2=O)cc1 (stereo not given)	.	-	-	-	-	-
O=C(c1cccs1)N1CCCC(c2ccccc2)C1 (stereo not given)	-	-	-	53.2	-	85.3
O=C1CC(c2ccco2)Cc2nc(Nc3nc(-c4ccccc4)c4ccccc4n3)ncc21 (stereo not given)	-	-	-	68	-	59
CC1CCN(C(=O)CSc2ccc3nnc(-c4ccccc4)n3n2)CC1	-	.	.	.	.	.
CCOc1ccc(NC(=O)CCN2CCN(S(=O)(=O)c3ccc(OC)cc3)CC2)cc1	.	-	-	53	-	-
CCCn1c(SCC(=O)NCc2ccccc2)nnc1-c1ccncc1	.	-	-	-	-	-
CC(C)c1ccc(C2C3CSCC=C3C(C#N)=C(N)C2(C#N)C#N)cc1 (stereo not given)	.	-	-	100.2	-	67.3
CCN(CC)S(=O)(=O)c1ccc2oc(C(=O)NCc3ccc(C)cc3)c(C)c2c1	.	-	-	51	-	-
O=C(Oc1ccc(OC(=O)N2CCCCC2)cc1)c1ccccc1	-	-	-	-	-	-
Cc1cc(N2CCN(C3CCCC3)CC2)n2nc(C)c(-c3ccccc3)c2n1	-	.	.	.	.	.
O=C(OCc1c(Cl)cccc1Cl)c1cccnc1Cl	.	-	-	-	-	52
COc1cc(/C=N/NC(=O)CCn2c3ccccc3c3ccccc32)ccc1O	.	-	-	65	-	60
COc1cccc(C(=O)COC(=O)C(C)N2C(=O)C3C4C=CC(C4)C3C2=O)c1 (stereo not given)	.	-	-	-	-	-
O=C(O)CCC(=O)NCc1ccc(F)cc1	.	-	-	-	-	-
SMILES	tolC growth inh	E coli WT exp	CYP2C19 act	CYP2C9 inhib	CYP2C9 activ	CYP2C19 inh
Cc1cccc(CN2CCN(CC(=O)NCc3ccc(F)cc3)C2=O)c1	-	.	.	.	.	.
COc1ccc(NC(=O)C23CC4CC(C2)CC(n2cnc(Br)n2)(C4)C3)cc1Cl	.	-	-	-	-	-
CCc1ccc(N(CC(=O)NC2CCCC2)S(=O)(=O)c2c(C)noc2C)cc1	-	-	-	64.5	-	-
Cc1cccc(C)c1NC(=O)c1c(-c2ccccc2)noc1C	-	-	-	-	-	-
COc1cc(C)c(CNc2cc(C)cc(C)c2)cc1C	.	-	-	-	-	-
CC1=CC(C)(C)n2c(O)c(C3=NC(=S)NC3=O)c3cc(OC(=O)c4cccc5ccccc45)cc1c32	.	-	-	-	-	-
O=C(Nc1ccc2c(c1)C(=O)N(C1CCCCC1)C2=O)C1CCCO1 (stereo not given)	-	-	-	72	-	-
Cc1cccc(N=c2oc3cc(O)ccc3cc2C(N)=O)c1	98	-	-	69	-	-
Cc1c(N=C2C(=O)Nc3ccccc32)c(=O)n(-c2ccccc2)n1C	-	-	-	-	-	-
CN(C)CCCN1C(=O)C(O)=C(C(=O)c2cc3ccccc3o2)C1c1ccccc1 (stereo not given)	-	-	-	-	-	-
Cc1ccc(Nc2ncc3c(n2)CC(c2ccco2)CC3=O)c(C)c1 (stereo not given)	-	-	-	67	-	-
CCN(C(=O)COc1ncnc2scc(-c3ccc(F)cc3)c12)C1CCS(=O)(=O)C1 (stereo not given)	-	-	-	-	-	-
CCOC(=O)C1=C(C)OC(N)=C(C#N)C1c1ccc(C)o1 (stereo not given)	.	-	-	58	-	98
Nn1cc(-c2ccccc2)nc1SCC(=O)N1CCN(S(=O)(=O)c2ccccc2)CC1	-	-	-	-	-	-
O=S(=O)(c1cccc(NC(=S)Nc2ccc(Br)cc2Cl)c1)N1CCOCC1	.	-	-	-	-	-
CS(=O)(=O)N1CCN(Cc2ccc(C(F)(F)F)cc2)CC1	.	-	-	-	-	-
O=C(COC(=O)c1ccc(Cl)c(S(=O)(=O)N2CCCC2)c1)NC1CCCC1	-	-	-	-	-	65
N#CCCSCc1ccc(OCC(=O)O)cc1	-	-	-	-	-	-
Cc1ccc(NC(=O)c2cc(S(=O)(=O)N3CCCCC3)cs2)cc1	.	-	-	68.2	-	-
Cc1ccc(Cn2nnnc2CN2CCC(c3nc4ccc(Cl)cc4[nH]3)CC2)cc1	.	-	-	90	-	89
Cc1ccc(NC(=O)c2cccc(OCc3c(C)noc3C)c2)c(C)c1	-	-	-	88	-	81
CN(Cc1ccccc1)c1nc2c(c(=O)[nH]c(=O)n2C)n1CCOc1ccccc1	-	-	-	54	-	-
Cc1cc2cc(CCNC(=O)c3c(-c4ccccc4Cl)noc3C)c(=O)[nH]c2cc1C	-	-	-	-	-	-
Clc1ccc(Br)cc1-c1nc(-c2cccnc2)no1	-	.	.	.	.	.
CNc1nc(SCC(=O)OC)nc(N2CCOCC2)n1	-	-	-	-	-	-
SMILES	tolC growth inh	E coli WT exp	CYP2C19 act	CYP2C9 inhib	CYP2C9 activ	CYP2C19 inh
O=c1n(Cc2ccc(Cl)cc2)c2sc3c(c2c2ncnn12)CCCC3	75	-	-	85	-	-
O=C1c2ccccc2C(O)(Cc2ccccc2)N1CCCN1CCOCC1 (stereo not given)	-	-	-	-	-	-
COC(=O)c1cc2oc(C)cc2n1CC(=O)Nc1ccc(OC)c(OC)c1OC	-	-	-	63.1	-	59.3
Cc1occc1-c1nnc(SCC(=O)NCCc2ccccc2)n1C(C)c1ccccc1 (stereo not given)	-	-	-	84.4	-	-
CC(C)(C)c1ccc(C(=O)NNC(=O)C(=O)N2CCCCC2)cc1	.	-	-	-	-	-
CC1CCCN(C(=O)c2ccncc2)C1 (stereo not given)	-	-	-	-	-	82.4
CS(=O)(=O)N1CCN(Cc2ccccc2C(F)(F)F)CC1	-	-	-	-	-	73
